Laboratory results reported in ChEMBL document CHEMBL2331370, “Structure and absolute configuration of fumiquinazoline L, an alkaloid from a gorgonian-derived Scopulariopsis sp. fungus” (J Nat Prod, 2013).
Calls of active or inactive are those of the source. The calls are words filed in the database; no cut-off is given here.

Experiments:
Vibrio anguillarum = test: Antibacterial activity against Vibrio anguillarum ATCC 19019 at 50 uM after 24 hrs by serial dilution technique; assay type: functional, organism-based
In short: (§1)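 Broth serial dilution MIC in 96-well plates. Compound given as DMSO stock. Strains grown overnight at 37 °C in LB broth, then diluted to 106 cfu/mL. Positive control ciprofloxacin; DMSO as negative control; LB broth as blank. Incubation 37 °C, 24 h, then plates read at 630 nm.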

Escherichia coli = test: Antibacterial activity against Escherichia coli ATCC 25922 at 50 uM after 24 hrs by serial dilution technique; assay type: functional, organism-based; in short: as §1
Staphylococcus aureus = test: Antibacterial activity against Staphylococcus aureus ATCC 27154 at 50 uM after 24 hrs by serial dilution technique; assay type: functional, organism-based; in short: as §1
Micrococcus = test: Antibacterial activity against Micrococcus tetragenus ATCC 13623 at 50 uM after 24 hrs by serial dilution technique; assay type: functional, organism-based; in short: as §1
Bacillus cereus = test: Antibacterial activity against Bacillus cereus ACCC 11077 at 50 uM after 24 hrs by serial dilution technique; assay type: functional, organism-based; in short: as §1
Micrococcus luteus = test: Antibacterial activity against Micrococcus luteus ATCC 49732 at 50 uM after 24 hrs by serial dilution technique; assay type: functional, organism-based; in short: as §1
Vibrio parahaemolyticus = test: Antibacterial activity against Vibrio parahaemolyticus ATCC 17802 after 24 hrs by serial dilution technique; assay type: functional; settings: ATCC 17802, 24 h; in short: as §1
Staphylococcus = test: Antibacterial activity against Staphylococcus albus ATCC 8799 after 24 hrs by serial dilution technique; assay type: functional; settings: ATCC 8799, 24 h; in short: as §1
Bacillus subtilis = test: Antibacterial activity against Bacillus subtilis ATCC 6633 after 24 hrs by serial dilution technique; assay type: functional; settings: ATCC 6633, 24 h; in short: as §1
K562 = test: Cytotoxicity against human K562 cells at 100 uM after 6 days by MTT assay; assay type: functional, cell-based
Bel-7402 = test: Cytotoxicity against human Bel7402 cells at 100 uM after 6 days by MTT assay; assay type: functional, cell-based
SGC-7901 = test: Cytotoxicity against human SGC7901 cells at 100 uM after 6 days by MTT assay; assay type: functional, cell-based
A549 = test: Cytotoxicity against human A549 cells after 6 days by MTT assay; assay type: functional, cell-based; settings: A549, 144 h
SPC-A1 = test: Cytotoxicity against human SPC-A1 cells at 100 uM after 6 days by MTT assay; assay type: functional, cell-based

CC(C)[C@@H]1N[C@@H]2N(C1=O)c1ccccc1[C@]21C[C@@H]2C(=O)N[C@](C)(O1)c1nc3ccccc3c(=O)n12 [FUMIQUINAZOLINE L]
Activity (Vibrio anguillarum): inactive
Activity (Escherichia coli): inactive
Activity (Staphylococcus aureus): inactive
Activity (Micrococcus): inactive
Activity (Bacillus cereus): inactive
Activity (Micrococcus luteus): inactive
MIC (Vibrio parahaemolyticus): > 50 µM
MIC (Staphylococcus): > 50 µM
MIC (Bacillus subtilis): > 50 µM
Activity (K562): inactive
Activity (Bel-7402): inactive
Activity (SGC-7901): inactive
IC50 (A549): > 10 µM
Activity (SPC-A1): inactive
